According to ChEMBL document CHEMBL3994594, “Angiogenesis Inhibitors and Anti-Inflammatory Agents from Phoma sp. NTOU4195” (J Nat Prod, 2016):
pIC50: −log10 of the molar value. Active and inactive are the calls of the source. The rule behind the calls is not given here.

Assays:
EPC = experiment: Antiangiogenic activity in CD34-positive human EPC assessed as inhibition of tube formation on matrigel at 10 uM after 24 hrs by inverted phase-contrast microscopy; format: functional, cell-based
Outline: (§1)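 Human CD34+ EPCs (from PBMCs, MACS bead separation) maintained on 1% gelatin in MV2 medium with 20% FBS. Matrigel polymerized 30 min at 37 °C; 6 × 10^4 cells/well seeded in MV2 with 2% FBS plus compound, 24 h at 37 °C. Tube length measured in three random fields per well, expressed against DMSO control; IC50 derived from this.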

RAW264.7 [1] = experiment: Antiinflammatory activity in mouse RAW264.7 cells assessed as inhibition of LPS-stimulated nitric oxide production compound treated prior to LPS challenge by Griess assay; format: functional, cell-based
Outline: (§2)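 RAW264.7 grown to confluence (24 h, DMEM 10% FBS), then serum-free DMEM 4 h for quiescence. Compounds added before LPS (200 ng/mL). Nitrite in medium read spectrophotometrically by Griess reaction. Percent inhibition calculated versus vehicle plus LPS; Emax is inhibition at 100 μM, IC50 the concentration giving 50% of Emax; n = 4−6.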

[2] = Antiangiogenic activity in CD34-positive human EPC assessed as inhibition of tube formation on matrigel after 24 hrs by inverted phase-contrast microscopy; format: functional, cell-based; outline: as §1
[3] = Cytotoxicity against CD34-positive human EPC at 20 uM after 24 hrs by LDH release assay; format: cell-based
Outline: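 EPCs seeded at 5 × 10^3 cells/well, treated 24 h in MV2 medium with 2% FBS containing compound at 20 μM. LDH release taken as medium LDH activity relative to cell-lysate LDH activity. Mean ± SEM of three independent experiments.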

[4] = Cytotoxicity against mouse RAW264.7 cells assessed as cell viability by AlamarBlue assay; format: cell-based; set-up: concentration or dose not given beside the values; settings: read-out: Activity
Outline: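 RAW264.7 macrophages exposed to compounds at up to 100 μM under the NO-assay conditions; viability read by AlamarBlue.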

RAW264.7 [5] = experiment: Antiinflammatory activity in mouse RAW264.7 cells assessed as inhibition of LPS-stimulated nitric oxide production at 100 uM compound treated prior to LPS challenge by Griess assay; format: functional; outline: as §2

pIC50 (RAW264.7 [1]) | pIC50 [2] | Structure (SMILES) | inhibition (EPC) | Activity [3] | viability [4] [%] | Emax at 100 µM (RAW264.7 [5]) [%]
4.64 | 4.79 | CO[C@H]1[C@@H](OC(=O)/C=C/[C@H]2O[C@@H]2C)CC[C@@]2(O)CO[C@@](C)(C(O)CC=C(C)C)[C@H]12 (stereo partly drawn) | Active | Non-Toxic | 92.2 | 93.4
4.71 | 5.09 | CO[C@H]1[C@@H](OC(=O)/C=C/[C@@H](O)[C@H](C)O)CC[C@@](O)(CCl)[C@@H]1[C@]1(C)O[C@H]1CC=C(C)C | Active | Non-Toxic | 99.2 | 87.9
< 4.00 | < 4.70 | CC/C=C\[C@H](O)[C@H](O)C1=C(C)C(=O)[C@]2(O1)C(=O)N[C@@](OC)(C(=O)c1ccccc1)[C@@H]2O [PSEUROTIN A] |  |  | 103 | 38.8
4.39 | < 4.70 | CC/C=C\[C@H](O)[C@H](O)C1=C(C)C(=O)[C@]2(O1)C(=O)N[C@](OC)(C(=O)c1ccccc1)[C@H]2O |  |  | 100 | 78.2
4.24 | 4.78 | CC/C(O)=C/C=C(\O)C1=C(C)C(=O)[C@@]2(O1)C(=O)N[C@](OC)(C(=O)c1ccccc1)[C@H]2O | Active | Non-Toxic | 97.6 | 63.1
4.69 | 4.74 | CO[C@H]1[C@@H](OC(=O)/C=C/[C@@H](O)[C@H](C)O)CC[C@@]2(CO2)[C@@H]1[C@@]1(C)O[C@H]1CC=C(C)C |  |  | 97.6 | 100
5.06 | 4.75 | CO[C@H]1[C@@H](OC(=O)/C=C/[C@H]2O[C@H]2C)CC[C@@]2(CO2)[C@@H]1[C@]1(C)O[C@H]1CC=C(C)C | Active | Non-Toxic | 98.7 | 100
4.87 | < 4.70 | CO[C@H]1[C@@H](OC(=O)/C=C/[C@H]2O[C@H]2C)CC[C@@](O)(CCl)[C@@H]1[C@]1(C)O[C@H]1CC=C(C)C |  | Non-Toxic | 101 | 100
4.45 | 4.72 | C=C1CC[C@H](OC(=O)/C=C/[C@@H](O)[C@H](C)O)[C@H](OC)[C@H]1[C@@]1(C)O[C@H]1CC=C(C)C | Active | Non-Toxic | 93 | 80.8
 | 5.44 | CNC(=O)c1cc(Oc2ccc(NC(=O)Nc3ccc(Cl)c(C(F)(F)F)c3)cc2)ccn1 [SORAFENIB] |  |  |  | 
4.20 | < 4.70 | CC/C=C\[C@H](O)[C@H](O)C1=C(C)C(=O)[C@]2(O1)C(=O)N[C@@](OC)(C(=O)c1ccccc1)[C@H]2O |  |  | 99.3 | 67.2

Structure (SMILES) | pIC50 (RAW264.7 [1]) | pIC50 [2] | inhibition (EPC) | Activity [3] | viability [4] [%] | Emax at 100 µM (RAW264.7 [5]) [%]
N=C(N)NN [PIMAGEDINE] | 4.61 |  |  |  | 99.2 | 83.7
N=C(NCCC[C@H](N)C(=O)O)N[N+](=O)[O-] [NITROARGININE] | 3.84 |  |  |  | 102 | 42.1
